Legend:
[1] = system: SARS-CoV-2; assay: Antiviral activity against SARS-CoV-2 infected in human 293TA cells assessed as reduction in cytopathic effect after 2 to 3 days by MTT assay; assay type: functional, organism-based; conditions: Severe acute respiratory syndrome coronavirus 2, 293TA
[2] = system: Influenza A virus; assay: Antiviral activity against influenza A virus A/Puerto Rico/8/34 (H1N1) infected in dog MDCK cells assessed as inhibition of viral cytopathic effect incubated for 48 hrs by crystal violet staining based plaque assay; assay type: functional, organism-based
Method in brief: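 MDCK cells were grown in MEM with 10% FBS at 37 °C and 5% CO2. Compound was premixed with A/PR/8/34 (H1N1) containing 50–200 pfu for 30 min at room temperature. The mixture was adsorbed onto an MDCK monolayer for 30 min at 37 °C, washed, and incubated 2 days. Plaques were counted after crystal violet staining, and IC50 was taken from a logit–log plot.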

[3] = Cytotoxicity against human 293TA cells assessed as reduction in cell viability after 2 to 3 days by MTT assay; assay type: toxicity, cell-based; conditions: time 2-3 day
[4] = system: SARS-CoV-2; assay: Antiviral activity against SARS-CoV-2 infected in African green monkey VeroE6T cells assessed as reduction in cytopathic effect after 2 to 3 days by MTT assay; assay type: functional, organism-based, Vero E6; conditions: Severe acute respiratory syndrome coronavirus 2, Vero C1008
[5] = system: Vero C1008; assay: Cytotoxicity against African green monkey VeroE6T cells assessed as reduction in cell viability after 2 to 3 days by MTT assay; assay type: toxicity, cell-based; conditions: chlorocebus sabaeus, time 2-3 day

SMILES | IC50 [1] [µM] | IC50 [2] [µM] | Activity [3] | IC50 [4] [µM] | Activity [5]
CCCC/C=C/[N+]([O-])=N/[C@H](C)[C@H](C)O | 9.7 | 63.2 | Non-Toxic | 16.4 | Non-Toxic
CCCCCC/[N+]([O-])=N/[C@H](C)[C@H](C)O | 19.7 | 25.7 | Non-Toxic |  | Non-Toxic
CCC(CC)COC(=O)[C@H](C)N[P@](=O)(OC[C@H]1O[C@@](C#N)(c2ccc3c(N)ncnn23)[C@H](O)[C@@H]1O)Oc1ccccc1 [REMDESIVIR] |  |  |  | 0.9 | 

Reference: ChEMBL document CHEMBL5113539, “Dihydromaniwamycin E, a Heat-Shock Metabolite from Thermotolerant Streptomyces sp. JA74, Exhibiting Antiviral Activity against Influenza and SARS-CoV-2 Viruses” (J Nat Prod, 2022)
